The test deals with Mycobacterium tuberculosis. Briefly: Antitubercular activity against […] after 7 days by alamar blue assay. Conditions: 168 h. The test is classed as functional. In a few lines: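 M. bovis BCG stock, thawed with sonication/ice cycles, diluted to 8 × 10⁴ bacteria per mL in Tween albumin broth (Dubos/OADC). Compounds prepared in PBS (up to 5% DMSO) at double strength, filter-sterilised, serially diluted; tested in triplicate from […] start.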

In general, MIC refers to the lowest concentration that inhibits growth of the organism. A low value points to inhibition by little substance.

The compound `C=C[C@H](OC)[C@H](CNC(c1ccccc1)c1ccccc1)OC` came in with an MIC of 800 µM.
The value for `OC[C@@H](O)[C@H](O)[C@H](O)CNC1CCCCCCC1` was above 500 µg/mL; that for `C=C[C@H](O)[C@@H](O)CNC(c1ccccc1)c1ccccc1` was 440 µM.
The value for `OC[C@@H]1NC[C@@H](O)[C@@H]1O` was above 3500 µM; that for `C=C[C@@H](O)[C@@H](O)CNCc1ccccc1` was above 500 µg/mL.
As to `O=C1OC[C@H]2[C@@H](O)CCN12`, the MIC is above 3500 µM.
Consider `C=C[C@@H](O)[C@H](O)CNC12CC3CC(CC(C3)C1)C2`, for which the MIC was above 500 µg/mL.
`C[C@H](O)[C@@H](O)[C@@H](O)[C@H](O)CNC1CCCCCCCCCCC1` registered an MIC of 680 µM.
Compound `C=C[C@H](O)[C@@H](O)CNCCCCCCCC` returned an MIC of 940 µM.
The value for `CC[C@@H](CO)NCCN[C@@H](CC)CO` [ETHAMBUTOL] was 39 µM; that for `C=C[C@@H](O)[C@H](O)CN(CCCC)CCCC` was above 500 µg/mL; that for `C[C@H](O)[C@H](O)[C@@H](O)[C@@H](O)CNC1CCCCCCC1` was above 500 µg/mL.
The value for `OC[C@@H](O)[C@H](O)[C@H](O)CNC1CCCCCCCCCCC1` was 160 µM.
In turn, `OC[C@@H]1NCC[C@@H]1O` gave an MIC above 3500 µM.
Consider `CCCCCCCCCCCCCCN` [TETRADECYLAMINE], for which the MIC was determined as 140 µM.
In the case of `C=C[C@H](O)[C@@H](O)CNCc1ccccc1`, the MIC was above 500 µg/mL.
For `O=C1OC[C@@H]2[C@H](O)[C@@H](O)CN12`, the minimum inhibitory concentration (MIC) is above 3500 µM.
In turn, `C=C[C@@H](O)[C@H](O)CNCCCCCCCC` came in with an MIC of 680 µM.
Consider `O=C1OC[C@H]2[C@@H](O)[C@H](O)CN12`, for which the MIC was above 3500 µM.
The value for `C=C[C@H](O)[C@@H](O)CN` was above 3500 µM.
The compound `C=C[C@@H](O)CCN` registered an MIC above 3500 µM.
The value for `C=C[C@@H](O)[C@@H](O)CN` was above 3500 µM.
`C=C[C@@H](O)[C@H](O)CNC1CCCCCCCCCCC1` returned an MIC of 200 µM.
In turn, `C[C@H](O)[C@@H](O)[C@@H](O)[C@H](O)CNC1CCCCC1` showed an MIC above 500 µg/mL.
The value for `C=C[C@@H](O)[C@H](O)CN(C)CCCCCCCCCCCCCCCC` was 22 µM; that for `C=C[C@@H](O)[C@H](O)CNCCCCCCCCCCCCCC` was 45 µM.
Turning to `C=C[C@@H](O)[C@H](O)CNC(c1ccccc1)c1ccccc1`, the MIC was 1600 µM.
On to `C=C[C@@H](O)[C@H](O)CNCCCCCCCCCCCCCCCC`, for which the lowest concentration to inhibit growth (MIC) was 21 µM.
The value for `C=C[C@@H](O)[C@@H](O)CNCCCCCCCC` was 940 µM.
`C[C@H](O)[C@@H](O)[C@@H](O)[C@H](O)CNC1CCCCCCC1` registered an MIC above 500 µg/mL.
Turning to `NC1CCCCCCCCCCC1`, the MIC was determined as 680 µM.
With `O=C1OC[C@H]2[C@@H](O)[C@@H](O)CN12`, the MIC was above 3500 µM.
Compound `C=C[C@@H](O)[C@H](O)CNC[C@@H](O)[C@H](O)C=C` came in with an MIC of 2000 µM.
The compound `C=C[C@@H](O)[C@@H](O)CNC(c1ccccc1)c1ccccc1` had an MIC of 1600 µM.
With `OC[C@@H](O)[C@H](O)[C@H](O)CNC1CCCCC1`, the MIC is above 500 µg/mL.
In turn, `OC[C@@H](O)[C@H](O)[C@H](O)CNC12CC3CC(CC(C3)C1)C2` showed a minimal inhibitory concentration (MIC) above 500 µg/mL.
Consider `OC[C@H]1NC[C@H](O)[C@H]1O`, for which the MIC was above 3500 µM.
`C=C[C@@H](O)[C@H](O)CN` registered an MIC above 3500 µM.
Take `CCCCCCCCCCCCCCCCN` [HEXADECYLAMINE]: inhibition of growth (MIC) required 130 µM.
In turn, `OC[C@@H]1NC[C@H](O)[C@@H]1O` gave an MIC above 3500 µM.
The value for `C=C[C@@H](O)[C@H](O)CNCc1ccccc1` was above 500 µg/mL.
The compound `NC(c1ccccc1)c1ccccc1` [AMINODIPHENYLMETHANE] came in with an MIC of 1360 µM.

(Values after ChEMBL document CHEMBL3751768, “Synthesis and anti-tuberculosis activity of glycitylamines” (2016).)
